We go through 7 molecules from ChEMBL document CHEMBL3352816, “Synthesis and antiproliferative activity of imidazo[2,1-b][1,3,4]thiadiazole derivatives” (Bioorg Med Chem Lett, 2014).

Test [1] in a line: Growth inhibition of human NSCLC cells. In kind it is functional.
Test [2] in a line: Growth inhibition of human Leukemia cells. To be noted: for GI50 / TGI: Leukemia cell. The test is classed as functional.
Test [3] is described as follows: Growth inhibition of human Colon cancer cells. In kind it is functional. To be noted: Cancer cell lines; for CC50: read-out: LC50 (the source's name).
The nature of test [4]: Growth inhibition of human CNS cancer cells. In kind it is functional. Conditions: Cancer cell lines.
Test [5] in a line: Growth inhibition of human Melanoma cells. The test is classed as functional. Conditions: Melanoma cell.
Test [6] in a line: Growth inhibition of human Ovarian cancer cells. The test is classed as functional. To be noted: Cancer cell lines.
Test [7] in a line: Growth inhibition of human Renal cancer cells. Conditions: Cancer cell lines. The test is classed as functional.
Test [8] in a line: Growth inhibition of human Prostate cancer cells. The test is classed as functional. To be noted: Cancer cell lines.
Test [9] is described as follows: Growth inhibition of human Breast cancer cells. In kind it is functional. To be noted: Cancer cell lines.
For test [10], the system named is REH. Nature of the test: Cytotoxicity against human REH cells assessed as reduction in cell viability at 10 to 250 uM after 24 to 72 hrs by trypan blue exclusion assay. The test is classed as functional, cell-based. Summed up:
(§1)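 Reh, K562 and Nalm6 leukemic cells were treated with 10, 50, 100 and 250 µM or with 0.1, 0.5, 1, 5 and 10 µM (compounds dissolved in DMSO). Viability was scored by trypan blue after 24, 48 and 72 h. DMSO-treated cells served as vehicle control.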

The next test concerns K562. As to the kind of experiment: Cytotoxicity against human K562 cells assessed as reduction in cell viability at 10 to 250 uM after 24 to 72 hrs by trypan blue exclusion assay. In kind it is functional, cell-based. Summed up: as §1
In the next test the test system is NALM-6. As to the kind of experiment: Cytotoxicity against human NALM6 cells assessed as reduction in cell viability at 10 to 250 uM after 24 to 72 hrs by trypan blue exclusion assay. In kind it is functional, cell-based. In a few lines:
as §1

Test [11] has as its system REH. Nature of the test: Cytotoxicity against human REH cells assessed as reduction in cell viability at 100 to 250 uM after 48 to 72 hrs by MTT assay. In kind it is functional, cell-based. In a few lines:
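MTT viability read-out in leukemic cells treated with 10, 50, 100 and 250 µM or with 0.1, 0.5, 1, 5 and 10 µM. Cells harvested after 48 and 72 h. Compounds dissolved in DMSO.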

Activity calls are given as the source filed them. No cut-off for these calls is given here.

As to `N#CSc1c(-c2ccccc2)nc2sc(Cc3ccccc3)nn12`, the concentration for 50% growth inhibition (GI50) came out at 6 µM in [1]; 13.5 µM in test [2]; 11.2 µM in test [3]; 4.4 µM in test [4]; 20.9 µM in [5]; 9.8 µM in [6]. Moreover, the GI50 is 15.1 µM in [7], 15.5 µM in [8] and 7.4 µM in test [9]. This molecule yielded an LC50 (concentration killing 50% of cells) in [1] of 97.7 µM. Further, the TGI was 75.9 µM in test [1]; 57.5 µM in test [2]; 91.2 µM in test [3]; 77.6 µM in [4]; 85.1 µM in [5]; 79.4 µM in [6]. For the same molecule, the TGI was determined as 70.8 µM in [7], 40.7 µM in test [8] and 75.9 µM in test [9]. Further, the figures for the LC50 in [6] and in [7] were 97.7 µM and 95.5 µM, respectively.

Consider `COc1ccc(-c2nc3sc(Cc4ccccc4)nn3c2SC#N)cc1`, for which the GI50 in test [1] stood at 4.6 µM; in test [2], 3.6 µM; in test [3] it was 4.1 µM; in test [4] it was 3.9 µM; in test [5], 5.8 µM; in test [6] it was 5.6 µM. The results for the GI50 in test [7] and in test [9] were 7.9 µM and 4.8 µM, respectively. Further, the LC50 (concentration killing 50% of cells) in [1] worked out at 83.2 µM. Also, the TGI in test [1] is 52.5 µM; in test [2], 72.4 µM; in test [3] it was 61.7 µM; in test [4], 55 µM; in test [5] it was 77.6 µM; in [6], 56.2 µM. Also, the figures for the TGI in test [7] and in test [9] were 70.8 µM and 60.3 µM, respectively. The LC50 in test [5] came to 89.1 µM.

Consider `CO[C@H]1/C=C/O[C@@]2(C)Oc3c(C)c(O)c4c(O)c(cc(O)c4c3C2=O)NC(=O)/C(C)=C\C=C\[C@H](C)[C@H](O)[C@@H](C)[C@@H](O)[C@@H](C)[C@H](OC(C)=O)[C@@H]1C` [RIFAMYCIN], for which the GI50 in test [1] was found to be 14.5 µM; in test [2] it was 3.2 µM; in test [3], 10 µM; in test [4], 21.4 µM; in test [5] it was 15.5 µM; in test [6], 18.6 µM. Also, the GI50 came out at 15.9 µM in [7], 10 µM in test [8] and 16.6 µM in [9].

Turning to `O=Cc1c(-c2ccc([N+](=O)[O-])cc2)nc2sc(Cc3ccccc3)nn12`, the GI50 was determined as 2.9 µM in test [1]; 5.9 µM in test [2]; 3.1 µM in [3]; 2.9 µM in [4]; 3.7 µM in [5]; 4.1 µM in test [6]. For the same molecule, the GI50 was 3.7 µM in [7], 3 µM in test [8] and 2.8 µM in [9]. In addition, the LC50 (concentration killing 50% of cells) in test [1] was 95.5 µM. Besides, the TGI in test [1] stood at 45.7 µM; in test [2], 26.3 µM; in test [3] it was 31.6 µM; in [4], 26.9 µM; in [5] it was 42.7 µM; in [6], 39.8 µM. Also, the TGI in test [7] was 58.9 µM; in test [8] it was 50.1 µM; in test [9], 26.3 µM. In test [2], this molecule showed an LC50 (concentration causing 50% net cell kill) of 69.2 µM. Besides, the CC50 in test [3] stood at 85.1 µM. Moreover, the LC50 in test [4] and in [9] was 83.2 µM each time.

For the molecule `O=[N+]([O-])c1ccc(-c2nc3sc(Cc4ccccc4)nn3c2Br)cc1`, the GI50 came to 12.6 µM in test [1]; 69.2 µM in [2]; 52.5 µM in [3]; 3.4 µM in test [4]; 40.7 µM in [5]; 6.3 µM in test [6]. Moreover, the GI50 in [7] is 3.7 µM; in [8], 42.7 µM; in test [9], 17.4 µM. Moreover, the TGI in test [1] worked out at 56.2 µM; in test [3], 83.2 µM; in test [4], 47.9 µM; in test [6], 83.2 µM; in [7], 64.6 µM; in test [9], 79.4 µM.

For `Clc1ccc(-c2cn3nc(Cc4ccccc4)sc3n2)cc1`, the GI50 in test [1] is 7.6 µM; in test [2] it was 2.1 µM; in [3], 2.2 µM; in test [4], 5 µM; in test [5], 3.7 µM; in [6], 4.6 µM. Besides, the GI50 in [7] worked out at 2.6 µM; in test [8], 2.9 µM; in test [9] it was 4 µM. The same molecule returned an LC50 (concentration killing 50% of cells) in [1] of 57.5 µM. Besides, the TGI in test [1] is 20.9 µM; in test [2] it was 23.4 µM; in [3], 5.3 µM; in test [4], 13.8 µM; in test [5] it was 8.9 µM; in test [6] it was 10.5 µM. Moreover, the TGI is 5.9 µM in test [7], 8.1 µM in [8] and 12 µM in test [9]. In addition, the LC50 (concentration causing 50% net cell kill) in test [2] was found to be 95.5 µM. The CC50 in [3] came out at 14.1 µM; in [8] (read-out: LC50 (the source's name)), 23.4 µM. The LC50 amounted to 34.7 µM in [4]; 21.9 µM in [5]; 30.9 µM in test [6]; 15.1 µM in test [7]; 49 µM in test [9]. In addition, the result in the test with REH [10], with K562, in the test on NALM-6 and in the test on REH [11] was Active.

As for `O=Cc1c(-c2ccc(F)cc2)nc2sc(CCC3CCCCC3)nn12`, the concentration for 50% growth inhibition (GI50) in test [1] was 13.2 µM; in test [2], 10.2 µM; in test [3], 5.9 µM; in test [4], 7.1 µM; in test [5], 21.9 µM; in test [6], 12.3 µM. Moreover, the GI50 in test [7] was 14.1 µM; in test [8] it was 7.4 µM; in [9] it was 11.8 µM. The TGI in test [1] was found to be 75.9 µM; in test [2], 70.8 µM; in [3], 63.1 µM; in [4] it was 67.6 µM; in test [5], 87.1 µM; in test [6], 97.7 µM. The values for the TGI in test [7] and in [9] were 93.3 µM and 61.7 µM, respectively.
